Results published in ChEMBL document CHEMBL3580653, “Development of novel CXC chemokine receptor 7 (CXCR7) ligands: selectivity switch from CXCR4 antagonists with a cyclic pentapeptide scaffold” (J Med Chem, 2015).
Where a SMILES comes first, the peptide text is derived from it. [ ]: non-standard residue; d: D form. 2Nal = N[C@@H](Cc1ccc2ccccc2c1)C(=O)O; Pip = O=C(O)[C@@H]1CCCCN1; dPip = O=C(O)[C@H]1CCCCN1; βAla = NCCC(=O)O

Legend:
[1] = target: T1, Atypical chemokine receptor 3 (Homo sapiens, UniProt P25106); test: Inhibition of [125I]SDF-1alpha binding to CXCR7 (unknown origin) expressed in CHO cell membranes incubated for 1 hr by radioligand displacement assay
Outline: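 Scintillation proximity binding: receptor membranes (10−20 µg/well) on WGA beads (0.25 mg/well) incubated with peptide and [125I]-SDF-1α (0.20 nM for CXCR4, 0.25 nM for CXCR7). Room temperature, 1 h. Bound radioactivity counted 1 min/well. IC50 taken from inhibition of tracer binding.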

[2] = target: C-X-C chemokine receptor type 4 (Homo sapiens, UniProt P61073); test: Inhibition of [125I]SDF-1alpha binding to CXCR4 (unknown origin) expressed in HEK293 cell membranes incubated for 1 hr by radioligand displacement assay
[3] = target: T1, Atypical chemokine receptor 3; test: Agonist activity at CXCR7 (unknown origin) expressed in HEK293E cells co-transfected with receptor-eYFP construct and beta-arrestin2-Rluc assessed as induction of receptor-mediated beta-arrestin recruitment by BRET assay; type: cell-based
Outline: (§1)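 Transient co-transfection of HEK293E cells with 1 µg receptor-eYFP plus 0.05 µg β-arrestin2-Rluc, made up to 2 µg/well with empty vector. Cells cultured overnight, seeded on poly(D-lysine) plates and grown 24 h more. Ligand added in BRET buffer (PBS, 0.5 mM MgCl2, 0.01% BSA), 5 min at 37 °C, then coelenterazine h 5 µM final. Read 30 min after ligand addition. Net BRET = YFP (510–550 nm)/Rluc (460–500 nm) minus Rluc-only background.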

[4] = target: Atypical chemokine receptor 3 (Homo sapiens, UniProt P25106, D275N); test: Agonist activity at CXCR7 D275N mutant (unknown origin) expressed in HEK293E cells co-transfected with receptor-eYFP construct and beta-arrestin2-Rluc assessed as induction of receptor-mediated beta-arrestin recruitment by BRET assay; type: cell-based; outline: as §1
[5] = target: Atypical chemokine receptor 3 (Homo sapiens, UniProt P25106, S198R); test: Agonist activity at CXCR7 S198R mutant (unknown origin) expressed in HEK293E cells co-transfected with receptor-eYFP construct and beta-arrestin2-Rluc assessed as induction of receptor-mediated beta-arrestin recruitment by BRET assay; type: cell-based; outline: as §1
[6] = target: Atypical chemokine receptor 3 (Homo sapiens, UniProt P25106, D179N); test: Agonist activity at CXCR7 D179N mutant (unknown origin) expressed in HEK293E cells co-transfected with receptor-eYFP construct and beta-arrestin2-Rluc assessed as induction of receptor-mediated beta-arrestin recruitment by BRET assay; type: cell-based; outline: as §1
[7] = target: T1, Atypical chemokine receptor 3; test: Agonist activity at wild type CXCR7 (unknown origin) expressed in HEK293E cells co-transfected with receptor-eYFP construct and beta-arrestin2-Rluc assessed as induction of receptor-mediated beta-arrestin recruitment by BRET assay; type: cell-based; outline: as §1

C-X-C chemokine receptor type 4, sequence (P61073 whole entry): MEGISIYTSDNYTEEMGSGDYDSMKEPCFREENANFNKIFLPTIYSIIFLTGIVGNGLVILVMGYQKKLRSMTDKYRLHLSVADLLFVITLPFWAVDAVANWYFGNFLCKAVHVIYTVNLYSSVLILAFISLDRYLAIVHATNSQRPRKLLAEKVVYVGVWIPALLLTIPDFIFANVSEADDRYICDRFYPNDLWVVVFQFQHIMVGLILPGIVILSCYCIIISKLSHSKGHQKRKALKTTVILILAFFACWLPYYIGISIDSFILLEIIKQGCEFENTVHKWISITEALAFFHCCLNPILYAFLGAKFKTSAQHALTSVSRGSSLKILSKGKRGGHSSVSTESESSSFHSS
Atypical chemokine receptor 3 (Homo sapiens, UniProt P25106, D179N), sequence (P25106 whole entry D179N): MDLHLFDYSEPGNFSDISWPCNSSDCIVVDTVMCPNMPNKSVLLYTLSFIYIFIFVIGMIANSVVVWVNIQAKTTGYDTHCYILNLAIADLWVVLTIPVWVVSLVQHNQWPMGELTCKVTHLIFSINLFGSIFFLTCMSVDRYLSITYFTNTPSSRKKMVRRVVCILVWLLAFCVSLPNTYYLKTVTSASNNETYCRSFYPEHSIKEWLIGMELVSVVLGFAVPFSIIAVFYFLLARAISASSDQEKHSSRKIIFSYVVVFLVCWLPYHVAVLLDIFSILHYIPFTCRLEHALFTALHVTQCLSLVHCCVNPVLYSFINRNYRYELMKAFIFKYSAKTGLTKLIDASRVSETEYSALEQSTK
T1 sequence (P25106 whole entry): as the sequence (P25106 whole entry D179N) above, with N179D counted along it
Atypical chemokine receptor 3 (Homo sapiens, UniProt P25106, D275N), sequence (P25106 whole entry D275N): as the sequence (P25106 whole entry D179N) above, with N179D, D275N counted along it
Atypical chemokine receptor 3 (Homo sapiens, UniProt P25106, S198R), sequence (P25106 whole entry S198R): as the sequence (P25106 whole entry D179N) above, with N179D, S198R counted along it

| Compound | IC50 [1] [µM] | IC50 [2] [µM] | other results |
| --- | --- | --- | --- |
| CN1C(=O)[C@H](CCCNC(=N)N)NC(=O)[C@@H](Cc2ccc(O)cc2)NC(=O)[C@@H]2CCCN2C(=O)[C@H](Cc2ccc3ccccc3c2)NC(=O)[C@H]1CCCNC(=N)N | 4.6 | > 30 | – |
| CC[C@H](C)[C@@H]1NC(=O)[C@H]([C@@H](C)O)NC(=O)[C@H]2CCCN2C(=O)[C@H](Cc2ccc3ccccc3c2)NC(=O)[C@H](CCCNC(=N)N)NC(=O)[C@@H](CCCNC(=N)N)NC1=O (cyclo([2Nal][dP]TI[dR]R)) | 1.7 | – | EC50 ([3]; read-out: EC50): 0.036 µM; EC50 ([3]; read-out: pEC50 (converted)): 0.0316 µM |
| N=C(N)NCCC[C@@H]1NC(=O)[C@H](CCCNC(=N)N)NC(=O)[C@@H](Cc2ccc(O)cc2)NC(=O)[C@@H]2CCCN2C(=O)[C@H](Cc2ccc3ccccc3c2)NC1=O | 1.5 | > 30 | EC50 [4]: 1.5 µM; EC50 ([3]; read-out: EC50): 0.074 µM; EC50 [5]: 0.36 µM; EC50 ([6]; read-out: EC50): 3.5 µM; EC50 ([6]; read-out: pEC50 (converted)): 3.98 µM; EC50 ([7]; read-out: EC50): 0.19 µM; EC50 ([7]; read-out: pEC50 (converted)): 0.126 µM |
| N=C(N)NCCC[C@@H]1NC(=O)[C@H](CCCNC(=N)N)NC(=O)[C@@H](Cc2ccc(O)cc2)NC(=O)[C@@H]2CCCN2C(=O)[C@@H](Cc2ccc3ccccc3c2)NC1=O | > 30 | > 30 | – |
| C[C@H]1C(=O)N[C@H](Cc2ccc(O)cc2)C(=O)N[C@@H](CCCNC(=N)N)C(=O)N[C@@H](CCCNC(=N)N)C(=O)N[C@@H](Cc2ccc3ccccc3c2)C(=O)N1C | 15 | > 30 | – |
| N=C(N)NCCC[C@@H]1NC(=O)[C@@H](CCCNC(=N)N)NC(=O)[C@@H](Cc2ccc(O)cc2)NC(=O)[C@@H]2CCCN2C(=O)[C@H](Cc2ccc3ccccc3c2)NC1=O | 4.6 | > 30 | – |
| N=C(N)NCCC[C@@H]1NC(=O)[C@H](CCCNC(=N)N)NC(=O)[C@@H](Cc2ccc(O)cc2)NC(=O)[C@H]2CCCCN2C(=O)[C@H](Cc2ccc3ccccc3c2)NC1=O (cyclo([2Nal][dPip][dY]RR)) | > 30 | > 30 | – |
| CN1C(=O)[C@@H]2CCCN2C(=O)[C@H](Cc2ccc3ccccc3c2)NC(=O)[C@H](CCCNC(=N)N)NC(=O)[C@H](CCCNC(=N)N)NC(=O)[C@@H]1Cc1ccc(O)cc1 | 23 | > 30 | – |
| N=C(N)NCCC[C@@H]1NC(=O)[C@H](CCCNC(=N)N)NC(=O)[C@@H](Cc2ccc(O)cc2)NC(=O)[C@@H]2CCCCN2C(=O)[C@H](Cc2ccc3ccccc3c2)NC1=O (cyclo([2Nal][Pip][dY]RR)) | 13 | > 30 | – |
| CN1C(=O)[C@H](CCCNC(=N)N)NC(=O)[C@H](CCCNC(=N)N)NC(=O)[C@@H](Cc2ccc(O)cc2)NC(=O)[C@@H]2CCCN2C(=O)[C@@H]1Cc1ccc2ccccc2c1 | 3.4 | > 30 | – |
| N=C(N)NCCC[C@@H]1NC(=O)[C@H](CCCNC(=N)N)NC(=O)[C@@H](Cc2ccc(O)cc2)NC(=O)[C@H]2CCCN2C(=O)[C@H](Cc2ccc3ccccc3c2)NC1=O | > 30 | > 30 | – |
| N=C(N)NCCC[C@@H]1NC(=O)[C@H](CCCNC(=N)N)NC(=O)[C@@H](Cc2ccc(O)cc2)NC(=O)CNC(=O)[C@H](Cc2ccc3ccccc3c2)NC1=O | > 30 | – | EC50 ([3]; read-out: EC50): 2.4 µM; EC50 ([3]; read-out: pEC50 (converted)): 2 µM |
| CN1C(=O)[C@@H]2CCCN2C(=O)[C@H](Cc2ccc3ccccc3c2)NC(=O)[C@H](CCCNC(=N)N)NC(=O)[C@H](CCCNC(=N)N)NC(=O)[C@H]1Cc1ccc(O)cc1 | 18 | > 30 | – |
| C[C@@H]1C(=O)N[C@H](Cc2ccc(O)cc2)C(=O)N[C@@H](CCCNC(=N)N)C(=O)N[C@@H](CCCNC(=N)N)C(=O)N[C@@H](Cc2ccc3ccccc3c2)C(=O)N1C | > 30 | 4.6 | – |
| N=C(N)NCCC[C@@H]1NC(=O)[C@@H](Cc2ccc(O)cc2)NC(=O)[C@@H]2CCCN2C(=O)[C@H](Cc2ccc3ccccc3c2)NC(=O)[C@@H](CCCNC(=N)N)NC1=O | > 30 | > 30 | – |
| CN1C(=O)[C@@H](Cc2ccc(O)cc2)NC(=O)[C@@H]2CCCN2C(=O)[C@H](Cc2ccc3ccccc3c2)NC(=O)[C@H](CCCNC(=N)N)NC(=O)[C@@H]1CCCNC(=N)N | 2.4 | > 30 | – |
| N=C(N)NCCC[C@@H]1NC(=O)[C@H](CCCNC(=N)N)NC(=O)[C@@H](Cc2ccc(O)cc2)NC(=O)CCNC(=O)[C@H](Cc2ccc3ccccc3c2)NC1=O (cyclo([2Nal][βAla][dY]RR)) | > 30 | 6 | – |
| C[C@@H]1NC(=O)[C@@H](Cc2ccc(O)cc2)NC(=O)[C@@H]2CCCN2C(=O)[C@H](Cc2ccc3ccccc3c2)NC(=O)[C@H](CCCNC(=N)N)N(C)C1=O | 16 | > 30 | – |
| C[C@H]1NC(=O)[C@H](Cc2ccc3ccccc3c2)NC(=O)[C@H](CCCNC(=N)N)NC(=O)[C@H](CCCNC(=N)N)NC(=O)[C@@H](Cc2ccc(O)cc2)NC1=O (cyclo([dY]RR[2Nal][dA])) | > 30 | 2.2 | – |
| C[C@H]1C(=O)N[C@@H](Cc2ccc3ccccc3c2)C(=O)N2CCC[C@H]2C(=O)N[C@H](Cc2ccc(O)cc2)C(=O)N[C@@H](CCCNC(=N)N)C(=O)N1C | 11 | > 30 | – |
| N=C(N)NCCC[C@@H]1NC(=O)[C@H](Cc2ccc(O)cc2)NC(=O)[C@@H]2CCCN2C(=O)[C@H](Cc2ccc3ccccc3c2)NC(=O)[C@H](CCCNC(=N)N)NC1=O | > 30 | > 30 | – |
| CN1C(=O)[C@H](CCCNC(=N)N)NC(=O)[C@H](CCCNC(=N)N)NC(=O)[C@@H](Cc2ccc(O)cc2)NC(=O)[C@@H]2CCCN2C(=O)[C@H]1Cc1ccc2ccccc2c1 | > 30 | > 30 | – |
| C[C@@H]1NC(=O)[C@H](CCCNC(=N)N)N(C)C(=O)[C@H](CCCNC(=N)N)NC(=O)[C@@H](Cc2ccc(O)cc2)NC(=O)[C@@H]2CCCN2C1=O | > 30 | > 30 | – |
| CN1C(=O)[C@H](CCCNC(=N)N)NC(=O)[C@@H](Cc2ccc(O)cc2)NC(=O)[C@@H]2CCCN2C(=O)[C@H](Cc2ccc3ccccc3c2)NC(=O)[C@@H]1CCCNC(=N)N | 0.8 | > 30 | EC50 [4]: 0.65 µM; EC50 ([3]; read-out: EC50): 0.095 µM; EC50 [5]: 0.36 µM; EC50 ([6]; read-out: EC50): 2 µM; EC50 ([7]; read-out: EC50): 0.24 µM; EC50 ([7]; read-out: pEC50 (converted)): 0.158 µM |
| C[C@H]1NC(=O)[C@@H]2CCCN2C(=O)[C@H](Cc2ccc3ccccc3c2)NC(=O)[C@H](CCCNC(=N)N)N(C)C(=O)[C@H](CCCNC(=N)N)NC1=O | > 30 | > 30 | – |
| C[C@@H]1NC(=O)[C@H](Cc2ccc3ccccc3c2)NC(=O)[C@H](CCCNC(=N)N)NC(=O)[C@H](CCCNC(=N)N)NC(=O)[C@@H](Cc2ccc(O)cc2)NC1=O (cyclo([2Nal]A[dY]RR)) | 18 | 23 | – |
| CN1C(=O)[C@@H](Cc2ccc(O)cc2)NC(=O)[C@@H]2CCCN2C(=O)[C@H](Cc2ccc3ccccc3c2)NC(=O)[C@H](CCCNC(=N)N)NC(=O)[C@H]1CCCNC(=N)N | 13 | > 30 | – |
